hERG rescue: shields human hERG channel from block by proarrhythmic agents | activation (rescue from dofetilide block), less the hit threshold, % at 10 µM | CHO-hERG, FluxOR thallium flux, dofetilide IC70 present | Q12809 | 0.51% of 310,000 active | AID 1511;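 active = activation above the mean of controls blocked by dofetilide plus 5 SD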;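 also: thallium influx through hERG after potassium depolarization seen as dye fluorescence rise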
KCNK9 block: inhibitors of human KCNK9 two-pore domain potassium channel; 1.2% of 310,000 active; HEK293 KCNK9, FluxOR thallium flux fluorescence; stronger effect = lower value; AID 488922; B-score at 10 µM;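 active = ratio B-score over 3 SD below the library mean, with starting fluorescence within 5 SD of its mean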;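 also: negative B-score means less thallium flux so channel inhibition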
KCNQ1 pot: potentiates or activates the human KCNQ1 potassium channel. 0.35% of 310,000 active. P51787. CHO-K1 KCNQ1, thallium flux FluxOR fluorescence; stronger effect = higher value. AID 2648. B-score at 10 µM;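 active = fluorescence ratio B-score, a plate-corrected score, at least three library SD, with initial intensity B-score within 5 SD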
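Test system: CHO-K1 cells stably expressing KCNQ1 / Medium: assay buffer / Also added: depolarizing K+/Tl+ stimulus, K2SO4 and Tl2SO4 each 12.5 mM in 5x stock / Incubation: 90 min dye loading and 20 min compound exposure, both at room temperature / Signal: thallium influx via FluxOR fluorescence, kinetic imaging / Evaluation: B score of baseline-normalized fluorescence ratio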
Kir21 inh: Kir2.1 (mouse) channel inhibition; P35561; HEK293-Kir2.1, FluxOR thallium flux fluorescence; stronger effect = lower value; B-score at 10 µM; 0.85% of 310,000 active; AID 1672;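 active = fluorescence ratio B-score at or below minus 3 SD of library scores, with starting-brightness B-score within 2 SD, cut at about -4.2 in these data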;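 also: channel flux triggered by added potassium and thallium sulfate stimulus; B-score of peak minus minimum fluorescence over baseline after thallium stimulus; more negative B-score means stronger Kir2.1 block with less thallium influx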
KCNQ1 inh: human KCNQ1 channel inhibition; CHO-K1 KCNQ1, FluxOR thallium flux fluorescence; stronger effect = higher value; B-score at 10 µM; 1.3% of 310,000 active; AID 2642;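 active = compounds whose thallium flux B-score, printed positive for inhibition, exceeds three library SD while starting fluorescence stays within three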;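 also: channel opened by potassium depolarization with thallium stimulus after 20 min compound exposure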
KCNK3 block: human KCNK3 channel inhibition, primary screen; O14649; AID 602410; B-score at 10 µM; 0.84% of 340,000 active; CHO-KCNK3 thallium flux, FluxOR fluorescence; stronger effect = lower value;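 active = B-score under library mean minus 4 SD, starting fluorescence ratio at most library mean plus 5 SD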;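 also: more negative B-score means stronger inhibition of thallium flux through KCNK3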
Target sequence (O14649 whole entry, looked up): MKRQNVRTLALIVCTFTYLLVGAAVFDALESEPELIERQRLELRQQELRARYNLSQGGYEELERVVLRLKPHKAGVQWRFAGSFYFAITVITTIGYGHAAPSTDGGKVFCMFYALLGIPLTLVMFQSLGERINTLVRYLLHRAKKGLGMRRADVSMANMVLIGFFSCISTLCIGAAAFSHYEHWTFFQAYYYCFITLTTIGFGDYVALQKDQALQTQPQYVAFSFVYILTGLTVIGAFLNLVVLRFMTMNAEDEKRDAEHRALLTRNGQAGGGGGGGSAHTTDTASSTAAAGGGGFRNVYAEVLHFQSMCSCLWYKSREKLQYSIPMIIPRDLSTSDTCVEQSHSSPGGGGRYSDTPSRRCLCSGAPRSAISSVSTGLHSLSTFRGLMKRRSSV
KCNK9 block conf: human KCNK9 inhibitor confirmation. HEK293 KCNK9 cells, FluxOR thallium flux fluorescence. 43% of 4,900 active. shares compounds with KCNK9 block. inhibition, % at 10 µM. AID 492992;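 active = thallium signal inhibited by more than 5 SD of the compound-free buffer control wells, on both duplicate plates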;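 also: 0% = assay buffer control wells without compound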
Kir21 sel: tests whether KCNK9 modulators also affect mouse Kir2.1 | shares compounds with KCNK9 block | 4% of 4,900 active | Kir2.1 cells, FluxOR thallium flux fluorescence | inhibition, % at 10 µM | AID 492993;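 active = thallium signal drop more than 5 SD beyond the mean of the no-compound control wells, seen in both duplicate plates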;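 also: signal is fluorescence rise after thallium addition divided by baseline fluorescence; plate controls were assay buffer only for no effect and full block by chlorpromazine control for full effect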
HEK293 Tl ctr: second counter-screen for KCNK9 modulators: effect in non-induced cells; shares compounds with KCNK9 block; non-induced KCNK9-HEK293, FluxOR thallium flux; inhibition, % at 10 µM; 40% of 4,900 active;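 active = thallium signal drop beyond 5 SD of the untreated control mean, on both duplicate plates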;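 also: plate controls were buffer only IC0 wells for no effect and SID17386958 at its maximal inhibitory level for full effect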
* = called active by the depositor; i = inactive; nt = no result given. Most compounds without a hit are left out; they make up all but 3.8% or so of the library.

SMILES	hERG rescue	KCNK9 block	KCNQ1 pot	Kir21 inh	KCNQ1 inh	KCNK3 block	KCNK9 block conf	Kir21 sel	HEK293 Tl ctr
CCN(CC)S(=O)(=O)c1ccc(N2CCc3ccccc3C2)nc1	-14	i	i	-1.6	i	i	i	i	i
CCCCCCCCNS(=O)(=O)CCNC1CC1	nt	nt	nt	nt	nt	i	nt	nt	nt
Cc1ccc(F)c(NC(=O)c2ccc(Cn3cc(Cl)cn3)cc2)c1	-10	i	i	0.09	i	i	nt	nt	nt
Cc1nn(Cc2ccc([N+](=O)[O-])cc2)c(=O)n1N(C)c1ncc(C(F)(F)F)cc1Cl	-5	i	i	-0.69	i	i	nt	nt	nt
Cc1nnc(SCC(=O)NC2CCCCC2)n1N	nt	nt	nt	nt	nt	i	nt	nt	nt
CC1Cc2ccccc2N1Cc1ccc([N+](=O)[O-])cc1 (centres undefined)	-11	i	i	-0.84	i	i	nt	nt	nt
CCCc1[nH]nc2c1C1(CCN(C(=O)OCc3ccccc3)CC1)C(C#N)=C(N)O2	-9	-9.7*	i	-0.44	i	i	32%*	i	i
O=C1ON=C(c2ccccc2)/C1=C/c1ccc(O)cc1	4	i	i	-6.8*	i	i	i	i	i
C=CCOc1cccc(C(=O)N2CCCC(CCC(=O)NCc3ccccc3F)C2)c1 (centres undefined)	-5	i	i	-2	i	i	nt	nt	nt
CS(=O)(=O)c1ccc2nc(NC(=O)c3ccco3)sc2c1	-16	i	i	0.05	i	i	nt	nt	nt
Cc1cc(C(=O)N2CCCC(N3CCN(c4cccc(C(F)(F)F)c4)CC3)C2)c(C)o1 (centres undefined)	-16	i	i	0.28	i	i	i	i	i
CCN(C(=O)COC(=O)c1ccc(Cl)cc1N)C1CCCCC1	-13	i	i	0.77	i	i	i	i	i
Cc1cc(NC(=O)C(C)C)ncc1NC(=O)c1ccccn1	-1	i	i	1.2	i	i	i	i	i
CCN1CCN(CC(=O)n2c3c(c4ccccc42)CC(C)CC3)CC1 (centres undefined)	-7	i	i	-1.3	i	i	nt	nt	nt
COc1ccc(NC(=O)c2ccccc2Oc2ccccc2)c(OC)c1	-9	-8.4*	i	-0.18	i	i	55%*	i	30%*
Cc1cc(OCc2nc(-c3ccncc3)no2)cc(C)c1Cl	-9	i	i	-0.01	i	i	nt	nt	nt
O=c1cc(CSc2nc3ccccc3[nH]2)c2ccccc2[nH]1	-13	i	i	0.89	i	i	nt	nt	nt
C/C(=N\NC(=O)c1nn(C)c(C)c1Br)c1ccc(NC(=O)c2ccccc2F)cc1	-15	-12*	i	0	i	i	64%*	i	26%*
Cc1noc(C)c1CSCC(=O)Nc1cc(C(F)(F)F)ccc1N1CCCCC1	-10	i	i	-1.1	i	i	nt	nt	nt
CCOC(=O)c1ccc(N2C(=O)c3n[nH]c(-c4ccco4)c3C2c2cccc([N+](=O)[O-])c2)cc1 (centres undefined)	-8	-9.4*	i	2.4	i	i	64%*	i	30%*
CN(Cc1ccc(Cl)c(Cl)c1)C(=O)C1CSC2(C)CCC(=O)N12 (centres undefined)	nt	nt	nt	nt	nt	i	nt	nt	nt
COc1ccc(N(CCCN2C(=O)c3cccc4cccc(c34)C2=O)C(=O)c2ccncc2)cc1	-12	i	i	-1.3	i	i	nt	nt	nt
CCOC(=O)c1c(C)[nH]c(C)c1S(=O)(=O)N1CCN(c2ccc(F)cc2)CC1	-13	i	i	-0.09	i	i	nt	nt	nt
O=C(Nc1ccccc1)OCCNC1CCCCC1	nt	nt	nt	nt	nt	i	nt	nt	nt
CSCCC(NC(=O)c1ccc(Cl)c([N+](=O)[O-])c1)C(=O)N1CCN(C/C=C/c2ccccc2)CC1 (centres undefined)	-14	i	i	1.8	i	i	nt	nt	nt
